FGF22 binding – shifts melting point of recombinant human FGF22; Q9HCT0; AID 651658; recombinant FGF22 thermal shift, SYPRO orange fluorescence; percent of sucrose octasulfate shift, DMSO zero; activity (Tm shift, normalised), % at 9.99 µM; 1.5% of 340,000 active;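 active means mean Tm shift, scaled 0 neutral to 100 positive control, at about 1.3% or above, every replicate too, limit read from the data; inconclusive means no clear call, values can overlap the other calls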
ERAP1 HTS inh – inhibitors of human ERAP1 aminopeptidase | Q9NZ08 | recombinant ERAP1, Leu-AMC fluorescence, 60 min | inhibition, % at 10.7 µM | 0.15% of 340,000 active | AID 652197;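 active means mean replicate inhibition of at least 30%, or all replicates individually reaching that 30% level; inactive means mean below 30% and not every replicate reaching it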;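 further: 0% = neutral control wells and 100% = L-leucinethiol positive control wells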
DENV2 CPE – inhibitors of DENV2 cytopathic effect; 1.7% of 350,000 active; CPE inhibition, % at 9.99 µM; DENV2-infected cells, cytopathic effect rescue, plate reader; AID 651640; in the data active means CPE inhibition above about 20%, passing the limit was not always enough; inconclusive means no clear call, values can overlap the other calls; tested in BHK-21 cells;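 further: 0% = median of neutral control wells and 100% = median of positive control wells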
CFTR F508del cor – CFTR F508del correction in bronchial cells; CFBE cells, YFP halide quenching; stimulated with forskolin plus potentiator P3; % fluorescence drop versus neutral controls; activity (quench increase), % at 7.58 µM; 0.36% of 350,000 active;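 active means mean added fluorescence quench of at least 8% versus neutral control, with both replicates also reaching 8%; inconclusive means only one of the mean or replicate conditions met; inactive means mean below 8% and not both replicates reaching 8%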;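 further: cells transiently co-express mutant CFTR-F508del with the halide-sensitive YFP; corrector assay measuring rescue of mutant channel to the surface after 24 h compound exposure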
E-sel inducer – E-selectin induction on HUVECs. activation, % at 7.58 µM. 0.37% of 260,000 active. AID 686992. HUVEC E-selectin immunofluorescence imaging; normalized: neutral wells 0, TNF-alpha wells 100;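 active means mean E-selectin-positive cell signal at least 10% of the positive control, reached in at least 60% of replicates, without over 20% cell loss; inconclusive means no rule given, readout overlaps actives, possibly toxicity-flagged; inactive means the rest, including those meeting only one limit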
Target sequence (P16581 whole entry, looked up): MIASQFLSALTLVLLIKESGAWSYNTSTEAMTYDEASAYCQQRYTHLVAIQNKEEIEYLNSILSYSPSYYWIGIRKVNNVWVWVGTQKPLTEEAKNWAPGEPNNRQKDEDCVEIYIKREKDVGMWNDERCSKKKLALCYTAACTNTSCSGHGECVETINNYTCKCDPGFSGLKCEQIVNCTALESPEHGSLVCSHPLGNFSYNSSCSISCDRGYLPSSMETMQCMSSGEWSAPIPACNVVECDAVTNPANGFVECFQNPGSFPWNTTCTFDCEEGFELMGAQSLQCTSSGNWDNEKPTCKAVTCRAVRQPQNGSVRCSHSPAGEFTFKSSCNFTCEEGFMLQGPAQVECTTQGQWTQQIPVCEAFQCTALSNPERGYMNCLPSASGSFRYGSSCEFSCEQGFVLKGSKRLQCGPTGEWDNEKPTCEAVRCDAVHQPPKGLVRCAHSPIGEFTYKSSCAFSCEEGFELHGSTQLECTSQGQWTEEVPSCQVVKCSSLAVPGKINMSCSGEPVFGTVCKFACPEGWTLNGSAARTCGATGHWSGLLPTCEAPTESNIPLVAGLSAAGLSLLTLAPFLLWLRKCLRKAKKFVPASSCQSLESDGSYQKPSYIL
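Material: HUVEC primary endothelial cells; Amount: 3,000 cells per well; Dosing: single concentration; Medium: EGM-2 growth medium on 0.1% gelatin-coated wells; Read-out basis: percent E-selectin-positive cells; Signal: immunofluorescence imaging; Control set: TNF-alpha, DMSO.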
An asterisk follows results filed as active; ? = inconclusive; nt = no result given; ! = a repeat was not active. Rows were chosen to be rich in hits. Some 3.7% of all compounds tested hit in one or more screens of this group.

SMILES | FGF22 binding | ERAP1 HTS inh | DENV2 CPE | CFTR F508del cor | E-sel inducer
c1ccc(COc2ccc(-c3cc4nc(NCc5ccc6c(c5)OCO6)ccn4n3)cc2)cc1 | 0.3 | -1.9 | -12.5 | -2.2 | -0.1
CC1(C(=O)NCc2cc(F)cc(C(F)(F)F)c2)C=CC2(CCCCC2)N1C(=O)c1ccccc1 (stereo unspecified) | -0.1 | -2.6 | 100.1* | -3.6 | 0.0
CCN(CC)CCCN1C(=O)CSC1c1ccc([N+](=O)[O-])cc1 (stereo unspecified) | 43.4* | -0.2 | -4.9 | -1.6 | nt
C[C@H](CO)N1C[C@H](C)[C@@H](CN(C)C(=O)Nc2ccccc2)Oc2c(NS(=O)(=O)c3ccccc3)cccc2C1=O | -0.2 | -4.9 | 25.5*! | -0.1 | 0.5
Cc1noc(C)c1NC(=O)N(C)C[C@@H]1Oc2ccc(NC(=O)NC3CCCCC3)cc2CC(=O)N([C@H](C)CO)C[C@@H]1C | 0.1 | 0.7 | 6.5 | 0.2 | 0.1
CCC(=O)Nc1ccc2c(c1)C(=O)N(C)[C@@H]1CC[C@H](CC(=O)NC3Cc4ccccc4C3)O[C@H]1CO2 | 0.2 | -0.1 | ? | 0.9 | 0.0
COc1ccc(NC(=O)Nc2ccc3c(c2)[C@H]2C[C@H](CC(=O)NCCc4ccccc4)O[C@@H](CO)[C@H]2O3)cc1 | -0.5 | 1.6 | -0.6 | 3.0 | 6.0
Cc1ccc(N=C2c3ccccc3C(=O)C2[N+](=O)[O-])cc1C (stereo unspecified) | 43.3* | 0.9 | ? | 0.9 | 6.6
CCNC(=O)C[C@@H]1C=C[C@@H](NC(=O)NC2CCCCC2)[C@H](CO)O1 | -0.5 | -4.3 | 3.6 | 8.8* | 0.3
CO[C@H]1CN(C)C(=O)c2cc(NC(=O)NC(C)C)ccc2OC[C@H](C)NC[C@H]1C | nt | nt | nt | 1.7 | 1.7
COc1ccc(N2CCN(C(=O)c3cc(=O)[nH]c4ccccc34)CC2)cc1 | 0.4 | -2.7 | -4.1 | 2.3 | nt
O=C(Nc1ccccc1N1CCCC1)c1ccc(Cl)cc1Cl | 0.0 | -1.7 | 1.7 | -1.4 | nt
C[C@@H]1CN([C@@H](C)CO)C(=O)c2cc(NC(=O)c3ccccc3)ccc2O[C@@H](C)CCCCO[C@@H]1CN(C)Cc1ccccc1 | -0.2 | nt | 34.7* | 1.5 | nt
C[C@@H]1CN([C@@H](C)CO)C(=O)Cc2cc(NC(=O)Nc3ccc(C(F)(F)F)cc3)ccc2O[C@@H]1CN(C)CC1CCCCC1 | 0.0 | 0.6 | -0.5 | 5.8 | 0.5
O=C(C[C@H]1C=C[C@@H](NC(=O)Nc2ccc(C(F)(F)F)cc2)[C@@H](CO)O1)NCc1ccccn1 | 0.2 | -0.9 | 20.1* | 3.1 | 0.0
N#Cc1ccc(-c2ccc([C@H]3[C@H](CO)N4CCCCN(S(=O)(=O)c5ccccc5)C[C@@H]34)cc2)cc1 | 0.2 | 0.6 | 34.3* | 1.6 | 0.2
COc1ccc(C(=O)CSc2ccccc2C(=O)O)cc1 | 44.1* | -15.7 | -5.2 | 4.8 | nt
C[C@H](CO)N1C[C@H](C)[C@@H](CN(C)C(=O)Nc2ccccc2)Oc2ccc(NC(=O)CCCCCC(=O)Nc3ccccc3N)cc2C1=O | nt | nt | nt | nt | 0.0
O=C(O)c1ccccc1C(=O)NCc1c(Cl)cccc1Sc1ccc(Cl)cc1 | 0.0 | -4.5 | 26.2* | 1.1 | 0.3
Cc1ccc(C(=O)CNc2ccc(Cl)cc2)cc1 | 0.1 | -2.7 | 2.7 | 12.5* | 13.7
CC=Cc1ccc2n(c1=O)C[C@@H]1[C@@H](CO)[C@H](C(=O)NCc3ccc(F)cc3)N(C)[C@H]21 (mixture of isomers) | -0.3 | -1.1 | 0.9 | 0.7 | -0.5
COc1ccc(S(=O)(=O)N(C)C[C@@H]2Oc3ccc(NC(=O)Nc4ccccc4)cc3C(=O)N([C@@H](C)CO)C[C@H]2C)cc1 | -0.5 | 2.7 | 35.4* | -1.8 | 0.4
COC(=O)[C@@H]1[C@@H](CO)[C@@H]2Cn3c(ccc(-c4cccc(C(=O)N(C)C)c4)c3=O)[C@@H]2N1C | 0.1 | 8.4 | 3.1 | -0.3 | -1.8
CC(C)C#Cc1ccc([C@@H]2[C@H]3CN(CC4CC4)CCCCN3[C@H]2CO)cc1 | -0.4 | 1.3 | 26.1* | 7.2 | -0.3
CN(Cc1nc2ccccc2c(=O)[nH]1)C(=O)c1cccc(S(=O)(=O)N2CCc3ccccc32)c1 | -0.1 | -0.4 | 43.7* | 5.3 | nt
SMILES | FGF22 binding | ERAP1 HTS inh | DENV2 CPE | CFTR F508del cor | E-sel inducer
COC(=O)[C@@]1(Cc2ccccc2)[C@H]2C(=O)N(C)C(=O)[C@H]2[C@H]2CN=C(SCc3ccc(Cl)cc3)N21 | 43.0* | 3.5 | -4.0 | 4.5 | -0.6
COc1ccc2c(c1)C(=O)CC(c1ccc(OC)c(OC)c1)O2 (stereo unspecified) | 0.0 | 0.8 | -7.6 | -0.1 | 0.0
COCC(=O)Nc1ccc2c(c1)[C@@H]1C[C@@H](CC(=O)NC3CCCCC3)O[C@H](CO)[C@@H]1O2 | -0.4 | -1.0 | 1.8 | -0.5 | -0.1
C/C(=N\NC(=O)c1cc(C)[nH]n1)c1cccs1 | 43.7* | -2.6 | -6.9 | 0.8 | nt
O=C(Nc1ccccc1F)N[C@H]1C=C[C@H](CC(=O)N2CCCCC2)O[C@@H]1CO | 0.0 | -0.9 | ? | 1.5 | -0.4
CCN(CC)C(=O)C1=C(C)N(Cc2ccc(OC)cc2)C(=O)C(CC(=O)NCCCN(C)C)C1 (stereo unspecified) | 43.6* | -0.8 | -0.1 | -2.1 | -0.2
CCCC[C@@H]1C=C(C(=O)O)[C@H](c2ccc3c(c2)OCO3)N1S(=O)(=O)c1ccc(C)cc1 | 1.8* | 3.7 | -4.6 | 0.0 | 0.3
C[C@@H]1CN([C@H](C)CO)C(=O)c2c(c3ccccc3n2C)-c2ccccc2CO[C@@H]1CN(C)C(=O)Nc1ccc(-c2ccccc2)cc1 | nt | 2.5 | -0.8 | 1.3 | -0.6
O=S(=O)(c1ccccc1)N1CC[C@@H]2[C@H]1c1cc(C#CC3CCCCC3)ccc1N[C@@H]2CO | nt | -3.7 | 28.4* | -2.8 | 1.9
O=C(C[C@@H]1CC[C@@H]2[C@H](COC[C@H](O)CN2Cc2cc(F)cc(F)c2)O1)NCc1cccc(F)c1 | -0.1 | -0.2 | 21.8* | -1.4 | 0.2
C[C@@H]1CCCCO[C@H](CN(C)S(=O)(=O)c2cccs2)[C@@H](C)CN([C@H](C)CO)C(=O)c2cc(NC(=O)c3ccccc3)ccc2O1 | -0.4 | nt | 14.1 | 1.3 | 0.2
Cc1[nH]c2ccccc2c1CC(=O)Nc1ccc(N(C)c2cccnc2)c(-c2ccc(F)c(F)c2)c1 | -0.2 | -0.6 | 83.5* | -1.5 | 1.8
C[C@H]1CN([C@@H](C)CO)C(=O)c2cc(NS(=O)(=O)c3cn(C)cn3)ccc2O[C@H]1CN(C)S(=O)(=O)c1ccc(Cl)cc1 | 0.1 | -0.6 | -4.3 | 1.9 | -0.3
COc1ccc(NC(=O)N(C)C[C@H]2Oc3ccc(NC(=O)Cc4cn(C)c5ccccc45)cc3C(=O)N([C@@H](C)CO)C[C@H]2C)cc1 | -0.4 | -1.0 | 9.2 | -0.1 | 0.5
O=C(Cc1ccccc1)NNC(=S)Nc1ccccc1 | 42.2 | 4.6 | -11.6 | 0.3 | nt
CCC(C(=O)NC(C)c1ccccc1)C(=O)NC(C)c1ccccc1 (stereo unspecified) | 0.3 | -2.0 | -1.4 | 0.0 | 0.1
CCS(=O)(=O)Nc1ccc2c(c1)C(=O)N(C)[C@H]1CC[C@H](CC(=O)Nc3ccc(Cl)cc3)O[C@@H]1CO2 | -0.1 | 2.4 | 2.4 | 1.0 | 0.3

Screening data deposited in PubChem by Broad Institute.
